# Reference: the M2OR odorant receptor database
# Key:
# Settings in all cases: stereoisomer not certain
# [1] = target: T1, UniProt E9Q9Z6
# T1 sequence (whole entry): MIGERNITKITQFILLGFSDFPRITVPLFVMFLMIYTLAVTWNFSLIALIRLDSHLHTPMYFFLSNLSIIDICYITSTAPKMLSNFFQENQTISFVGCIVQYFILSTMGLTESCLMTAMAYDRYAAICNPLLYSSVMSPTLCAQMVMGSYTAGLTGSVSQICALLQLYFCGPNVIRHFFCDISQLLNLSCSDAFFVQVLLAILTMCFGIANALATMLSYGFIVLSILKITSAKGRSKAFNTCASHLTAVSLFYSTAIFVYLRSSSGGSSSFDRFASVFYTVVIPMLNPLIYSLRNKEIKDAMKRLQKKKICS
# How it was run: (§1)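 Whether a receptor–molecule pair is responsive (active) rests on the original authors' judgment that its measured signal was statistically different from baseline. Pairs without that judgment are non-responsive (inactive). Sources used varied assay methods, commonly transient luciferase assays in mammalian cell lines.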
# [2] = target: T2, UniProt E9PVX1
# T2 sequence (whole entry): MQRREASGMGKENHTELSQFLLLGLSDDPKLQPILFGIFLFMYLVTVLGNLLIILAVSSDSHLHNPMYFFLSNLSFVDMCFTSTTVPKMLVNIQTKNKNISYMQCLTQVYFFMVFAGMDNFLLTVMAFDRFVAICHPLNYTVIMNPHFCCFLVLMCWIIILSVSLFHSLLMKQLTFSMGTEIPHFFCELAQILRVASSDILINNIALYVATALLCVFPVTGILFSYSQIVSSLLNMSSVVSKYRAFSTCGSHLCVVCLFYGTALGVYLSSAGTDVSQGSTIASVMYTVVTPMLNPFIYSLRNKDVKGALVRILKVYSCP
# How it was run: as §1
# [3] = target: T3, UniProt E9PZ66
# T3 sequence (whole entry): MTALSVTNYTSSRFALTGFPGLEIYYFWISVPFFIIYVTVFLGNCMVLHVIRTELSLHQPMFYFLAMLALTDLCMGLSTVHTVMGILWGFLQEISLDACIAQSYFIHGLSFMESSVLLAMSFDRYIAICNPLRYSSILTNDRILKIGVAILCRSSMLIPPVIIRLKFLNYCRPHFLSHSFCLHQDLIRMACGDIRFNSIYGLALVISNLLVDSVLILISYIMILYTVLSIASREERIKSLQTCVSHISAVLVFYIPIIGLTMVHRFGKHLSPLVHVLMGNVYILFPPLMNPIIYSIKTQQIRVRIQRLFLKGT
# How it was run: as §1
# [4] = target: T4, UniProt E9Q4X7
# T4 sequence (whole entry): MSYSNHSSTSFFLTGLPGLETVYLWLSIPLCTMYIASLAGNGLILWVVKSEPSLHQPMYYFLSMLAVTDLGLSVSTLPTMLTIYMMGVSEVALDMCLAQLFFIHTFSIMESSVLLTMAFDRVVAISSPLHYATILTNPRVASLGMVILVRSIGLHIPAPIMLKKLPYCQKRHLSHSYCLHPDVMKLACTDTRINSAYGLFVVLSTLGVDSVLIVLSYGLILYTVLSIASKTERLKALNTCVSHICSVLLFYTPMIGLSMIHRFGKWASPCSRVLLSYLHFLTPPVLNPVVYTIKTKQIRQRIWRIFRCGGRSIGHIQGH
# How it was run: as §1
# [5] = target: T5, UniProt E9Q546
# T5 sequence (whole entry): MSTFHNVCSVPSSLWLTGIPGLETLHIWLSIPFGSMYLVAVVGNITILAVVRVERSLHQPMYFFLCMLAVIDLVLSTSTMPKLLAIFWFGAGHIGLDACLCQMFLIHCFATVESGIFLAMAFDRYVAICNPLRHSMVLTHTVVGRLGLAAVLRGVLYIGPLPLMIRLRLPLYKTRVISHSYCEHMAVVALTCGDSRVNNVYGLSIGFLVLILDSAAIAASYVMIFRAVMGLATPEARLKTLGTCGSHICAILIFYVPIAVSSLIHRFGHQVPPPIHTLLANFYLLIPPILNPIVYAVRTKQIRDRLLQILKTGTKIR
# How it was run: as §1
# [6] = target: T6, UniProt E9Q6Z7
# T6 sequence (whole entry): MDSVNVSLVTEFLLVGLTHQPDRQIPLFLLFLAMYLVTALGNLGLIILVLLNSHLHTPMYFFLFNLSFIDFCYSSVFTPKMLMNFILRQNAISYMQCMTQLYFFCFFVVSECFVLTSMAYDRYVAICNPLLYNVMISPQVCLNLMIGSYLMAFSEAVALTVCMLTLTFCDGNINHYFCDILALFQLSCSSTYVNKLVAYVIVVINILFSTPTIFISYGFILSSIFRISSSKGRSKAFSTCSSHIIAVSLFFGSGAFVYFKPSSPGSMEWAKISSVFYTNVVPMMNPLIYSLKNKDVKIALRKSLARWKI
# How it was run: as §1
# [7] = target: T7, UniProt L7MU75
# T7 sequence (whole entry): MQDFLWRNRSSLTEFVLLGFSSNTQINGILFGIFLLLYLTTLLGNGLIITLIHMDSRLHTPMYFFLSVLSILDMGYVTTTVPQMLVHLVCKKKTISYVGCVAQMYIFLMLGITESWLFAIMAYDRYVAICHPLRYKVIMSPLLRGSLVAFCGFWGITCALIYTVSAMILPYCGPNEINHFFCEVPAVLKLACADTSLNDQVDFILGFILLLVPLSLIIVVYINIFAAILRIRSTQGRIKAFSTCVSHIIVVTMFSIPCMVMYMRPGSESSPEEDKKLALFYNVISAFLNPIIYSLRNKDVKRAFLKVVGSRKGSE
# How it was run: as §1
# [8] = target: T8, UniProt L7N210
# T8 sequence (whole entry): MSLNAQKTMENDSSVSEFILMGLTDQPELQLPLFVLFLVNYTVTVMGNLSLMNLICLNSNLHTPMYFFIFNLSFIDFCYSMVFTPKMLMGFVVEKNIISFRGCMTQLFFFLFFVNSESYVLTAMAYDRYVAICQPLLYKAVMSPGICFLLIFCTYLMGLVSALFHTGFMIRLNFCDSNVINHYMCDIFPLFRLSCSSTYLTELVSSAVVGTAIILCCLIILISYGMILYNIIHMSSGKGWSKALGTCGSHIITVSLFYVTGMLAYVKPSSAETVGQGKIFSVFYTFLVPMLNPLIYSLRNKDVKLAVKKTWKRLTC
# How it was run: as §1
# [9] = target: T9, UniProt Q3KPB0
# T9 sequence (whole entry): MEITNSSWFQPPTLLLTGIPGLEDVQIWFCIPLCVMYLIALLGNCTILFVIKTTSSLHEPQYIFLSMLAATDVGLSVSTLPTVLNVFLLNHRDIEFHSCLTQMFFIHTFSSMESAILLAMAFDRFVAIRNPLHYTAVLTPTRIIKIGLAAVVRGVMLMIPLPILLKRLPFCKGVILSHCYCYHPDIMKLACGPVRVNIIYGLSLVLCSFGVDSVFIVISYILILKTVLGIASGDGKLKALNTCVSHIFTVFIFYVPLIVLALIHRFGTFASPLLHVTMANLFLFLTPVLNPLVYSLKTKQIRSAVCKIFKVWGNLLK
# How it was run: as §1
# [10] = target: T10, UniProt Q3U0P3
# T10 sequence (whole entry): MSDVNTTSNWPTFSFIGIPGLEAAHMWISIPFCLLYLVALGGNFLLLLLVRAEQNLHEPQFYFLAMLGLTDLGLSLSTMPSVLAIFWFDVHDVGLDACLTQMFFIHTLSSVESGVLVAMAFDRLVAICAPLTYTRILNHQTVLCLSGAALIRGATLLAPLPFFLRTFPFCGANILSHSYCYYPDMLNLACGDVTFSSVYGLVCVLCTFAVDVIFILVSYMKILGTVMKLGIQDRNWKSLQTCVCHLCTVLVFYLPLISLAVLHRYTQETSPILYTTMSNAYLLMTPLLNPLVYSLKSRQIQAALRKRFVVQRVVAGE
# How it was run: as §1
# [11] = target: T11, UniProt Q7TQU8
# T11 sequence (whole entry): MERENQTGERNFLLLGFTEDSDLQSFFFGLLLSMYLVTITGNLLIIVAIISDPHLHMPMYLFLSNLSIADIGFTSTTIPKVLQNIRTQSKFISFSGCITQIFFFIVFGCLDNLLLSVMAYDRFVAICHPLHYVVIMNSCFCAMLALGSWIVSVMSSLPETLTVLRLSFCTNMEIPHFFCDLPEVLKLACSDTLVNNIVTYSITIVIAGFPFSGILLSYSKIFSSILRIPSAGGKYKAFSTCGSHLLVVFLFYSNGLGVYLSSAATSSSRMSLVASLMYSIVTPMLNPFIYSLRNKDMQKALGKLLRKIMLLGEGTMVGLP
# How it was run: as §1
# [12] = target: T12, UniProt Q7TR79
# T12 sequence (whole entry): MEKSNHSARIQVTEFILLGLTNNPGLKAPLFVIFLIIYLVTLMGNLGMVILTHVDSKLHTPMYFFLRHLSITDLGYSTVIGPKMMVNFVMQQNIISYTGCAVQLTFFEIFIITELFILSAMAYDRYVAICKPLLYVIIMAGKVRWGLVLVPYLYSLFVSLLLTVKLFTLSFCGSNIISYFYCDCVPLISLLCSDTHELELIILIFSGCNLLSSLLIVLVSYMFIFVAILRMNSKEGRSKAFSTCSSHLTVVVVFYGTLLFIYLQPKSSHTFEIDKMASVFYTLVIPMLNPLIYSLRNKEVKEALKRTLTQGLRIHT
# How it was run: as §1
# 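Note: active if original authors judged signal statistically different from baseline.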
Structure (SMILES),odorant receptor agonist call [1],odorant receptor agonist call [2],odorant receptor agonist call [3],odorant receptor agonist call [4],odorant receptor agonist call [5],odorant receptor agonist call [6],odorant receptor agonist call [7],odorant receptor agonist call [8],odorant receptor agonist call [9],odorant receptor agonist call [10],odorant receptor agonist call [11],odorant receptor agonist call [12]
CC(=O)c1cc(C(C)(C)C)cc2c1CCC2(C)C,inactive,–,–,–,–,–,–,–,–,–,–,–
CCCCC(Br)C(=O)O (configuration not stated),–,inactive,inactive,inactive,inactive,inactive,inactive,active,inactive,inactive,inactive,inactive
